Tests used:
Zea mays [1] = assay: Phytotoxicity in Zea mays assessed (maize) as total root length measured per plant at 400 ug/L measured 5 days post compound treatment (reference value: 12.32 +/- 1.46 cm); type: functional
Zea mays [2] = assay: Phytotoxicity in Zea mays (maize) assessed as shoot dry weight assessed per 10 plants at 800 ug/L measured 5 days post compound treatment (reference value: 101.2 +/- 4.5 mg); type: functional
Zea mays [3] = assay: Phytotoxicity in Zea mays (maize) assessed as shoot dry weight assessed per 10 plants at 100 ug/L measured 5 days post compound treatment (reference value: 101.2 +/- 4.5 mg); type: functional
Zea mays [4] = assay: Effect on root surface area in Zea mays (maize) seedlings at 100 to 800 ug/L; type: functional, organism-based
Outline: (§1)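 Maize seedlings were grown in a chamber (12 h light, 10,000 lx, 25/20 °C, 60% RH) for five days under graded levels of S-(+)-, R-(-)- or racemic IM. Root diameter, volume, surface area and tip number were measured per plant with an automatic root scanner. Values are means ± SD of three replicates of 10 randomly selected seedlings each.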

Zea mays [5] = assay: Phytotoxicity in Zea mays (maize) assessed as root dry weight assessed per 10 plants at 400 ug/L measured 5 days post compound treatment (reference value: 42.8 +/- 0.7 mg); type: functional
Zea mays [6] = assay: Phytotoxicity in Zea mays (maize) assessed as shoot height at 200 ug/L measured 5 days post compound treatment (reference value: 6.89 +/- 0.30 cm); type: functional
Zea mays [7] = assay: Effect on root volume in Zea mays (maize) seedlings at 100 to 800 ug/L; type: functional, organism-based; outline: as §1
Zea mays [8] = assay: Phytotoxicity in Zea mays (maize) assessed as shoot dry weight assessed per 10 plants at 200 ug/L measured 5 days post compound treatment (reference value: 101.2 +/- 4.5 mg); type: functional
Zea mays [9] = assay: Phytotoxicity in Zea mays (maize) assessed as total root length measured per plant at 100 ug/L measured 5 days post compound treatment (reference value: 12.32 +/- 1.46 cm); type: functional
Zea mays [10] = assay: Phytotoxicity in Zea mays (maize) assessed as shoot dry weight assessed per 10 plants at 400 ug/L measured 5 days post compound treatment (reference value: 101.2 +/- 4.5 mg); type: functional
Zea mays [11] = assay: Phytotoxicity in Zea mays (maize) assessed as shoot height at 100 ug/L measured 5 days post compound treatment (reference value: 6.89 +/- 0.30 cm); type: functional
Zea mays [12] = assay: Phytotoxicity in Zea mays (maize) assessed as root dry weight assessed per 10 plants at 200 ug/L measured 5 days post compound treatment (reference value: 42.8 +/- 0.7 mg); type: functional
Zea mays [13] = assay: Increase in root diameter in Zea mays (maize) seedlings at 100 to 800 ug/L; type: functional, organism-based; outline: as §1
Zea mays [14] = assay: Phytotoxicity in Zea mays (maize) assessed as shoot height at 800 ug/L measured 5 days post compound treatment (reference value: 6.89 +/- 0.30 cm); type: functional
Zea mays [15] = assay: Reduction in root tips in Zea mays (maize) seedlings at 100 to 800 ug/L; type: functional, organism-based; outline: as §1
Zea mays [16] = assay: Phytotoxicity in Zea mays (maize) assessed as root dry weight assessed per 10 plants at 800 ug/L measured 5 days post compound treatment (reference value: 42.8 +/- 0.7 mg); type: functional
Zea mays [17] = assay: Phytotoxicity in Zea mays assessed (maize) as total root length measured per plant at 800 ug/L measured 5 days post compound treatment (reference value: 12.32 +/- 1.46 cm); type: functional
Zea mays [18] = assay: Phytotoxicity in Zea mays assessed (maize) as total root length measured per plant at 200 ug/L measured 5 days post compound treatment (reference value: 12.32 +/- 1.46 cm); type: functional
Zea mays [19] = assay: Phytotoxicity in Zea mays (maize) assessed as root dry weight assessed per 10 plants at 100 ug/L measured 5 days post compound treatment (reference value: 42.8 +/- 0.7 mg); type: functional
Zea mays [20] = assay: Phytotoxicity in Zea mays (maize) assessed as shoot height at 400 ug/L measured 5 days post compound treatment (reference value: 6.89 +/- 0.30 cm); type: functional
Zea mays [21] = assay: Reduction of root hair growth in Zea mays (maize) seedlings at 400 ug/L measured 48 hr post dose by microscopy; type: functional, organism-based
Outline: (§2)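 Maize seedlings with primary roots about 2 mm long were moved to 0 or 400 µg L-1 S-(+)-, R-(-)- or racemic IM solution. After 48 h, root tips (border cells) and the densest root-hair zone were examined and photographed under a light microscope. Growth chamber: 12 h light, 25/20 °C, 60% RH.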

Zea mays [22] = assay: Induction of ultrastructure damage of root tip statocytes in Zea mays (maize) seedlings at 400 ug/L measured 48 hr post dose by transmission electron microscopy; type: functional, organism-based
Outline: (§3)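 Maize seeds surface-sterilized in 10% NaOCl for 10 min, soaked 12 h, germinated on moist gauze. Root-tip sections of 1-3 mm were fixed in 4% glutaraldehyde, postfixed in OsO4 and embedded in Spurr's resin. 80 nm sections were viewed by TEM at 60 kV.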

Zea mays [23] = assay: Reduction of sloughing of border cells from root tips in Zea mays (maize) seedlings at 400 ug/L measured 48 hr post dose by microscopy; type: functional, organism-based; outline: as §2
Zea mays [24] = assay: Induction of ultrastructure damage of root tip statocytes in Zea mays (maize) seedlings assessed as reduction in starch grain size at 400 ug/L measured 48 hr post dose by transmission electron microscopy; type: functional, organism-based; outline: as §3
Zea mays [25] = assay: Induction of ultrastructure damage of root tip statocytes in Zea mays seedlings (maize) assessed as dictyosomers swelling at 400 ug/L measured 48 hr post dose by transmission electron microscopy; type: functional, organism-based; outline: as §3
Zea mays [26] = assay: Induction of ultrastructure damage of root tip statocytes in Zea mays (maize) seedlings assessed as induction of cell wall thickening at 400 ug/L measured 48 hr post dose by transmission electron microscopy; type: functional, organism-based; outline: as §3
Zea mays [27] = assay: Reduction in root tips in Zea mays (maize) seedlings at 100 ug/L; type: functional, organism-based; outline: as §1
Zea mays [28] = assay: Induction of ultrastructure damage of root tip statocytes in Zea mays (maize) seedlings assessed as destruction of mitochondria envelope membranes at 400 ug/L measured 48 hr post dose by transmission electron microscopy; type: functional, organism-based; outline: as §3
Zea mays [29] = assay: Induction of ultrastructure damage of root tip statocytes in Zea mays (maize) seedlings assessed as reduction in organelle size at 400 ug/L measured 48 hr post dose by transmission electron microscopy; type: functional, organism-based; outline: as §3
Zea mays [30] = assay: Effect on cell organelles in root tip statocytes in Zea mays (maize) seedlings at 400 ug/L measured 48 hr post dose by transmission electron microscopy; type: functional, organism-based; outline: as §3

In the case of CCc1cnc(C2=NC(C)(C(C)C)C(=O)N2)c(C(=O)O)c1 (racemic) [IMAZETHAPYR], the Activity (Zea mays [1]) is reported as 5.5 cm, the Activity (Zea mays [2]) is reported as 73.4 mg and the Activity (Zea mays [3]) is reported as 92.4 mg. The Activity (Zea mays [4]) was “Toxic”, the Activity (Zea mays [5]) was 26.4 mg and the Activity (Zea mays [6]) was 6.2 cm. For the same compound, the Activity (Zea mays [7]) was “Toxic”, the Activity (Zea mays [8]) was 107.8 mg and the Activity (Zea mays [9]) was 8.1 cm. It also gave an Activity (Zea mays [10]) of 83.3 mg, an Activity (Zea mays [11]) of 6.3 cm and an Activity (Zea mays [12]) of 34.6 mg. The Activity (Zea mays [13]) was “Toxic”, the Activity (Zea mays [14]) was 4 cm and the Activity (Zea mays [15]) was “Toxic”. The Activity (Zea mays [16]) was 29 mg, the Activity (Zea mays [17]) was 5.2 cm and the Activity (Zea mays [18]) was 7.4 cm. The Activity (Zea mays [19]) was 36.1 mg, the Activity (Zea mays [20]) was 4.6 cm and the Activity (Zea mays [21]) was “Non-toxic”.

CCc1cnc(C2=N[C@](C)(C(C)C)C(=O)N2)c(C(=O)O)c1 [R-(-)-IMAZETHAPYR] showed an Activity (Zea mays [1]) of 4.9 cm, an Activity (Zea mays [2]) of 57.1 mg and an Activity (Zea mays [3]) of 90.3 mg. For the same compound, the Activity (Zea mays [22]) was “Toxic”, the Activity (Zea mays [23]) was “Toxic” and the Activity (Zea mays [4]) was “Toxic”. For the same compound, the Activity (Zea mays [24]) was “Toxic”, the Activity (Zea mays [5]) was 25.7 mg and the Activity (Zea mays [6]) was 5.9 cm. For the same compound, the Activity (Zea mays [7]) was “Toxic”, the Activity (Zea mays [8]) was 91.9 mg and the Activity (Zea mays [9]) was 7.7 cm. For the same compound, the Activity (Zea mays [10]) was 61.4 mg, the Activity (Zea mays [25]) was “Toxic” and the Activity (Zea mays [11]) was 6.2 cm. The Activity (Zea mays [12]) was 30.5 mg, the Activity (Zea mays [13]) was “Toxic” and the Activity (Zea mays [14]) was 3.4 cm. The Activity (Zea mays [15]) was “Toxic”, the Activity (Zea mays [16]) was 25.2 mg and the Activity (Zea mays [26]) was “Toxic”. For the same compound, the Activity (Zea mays [27]) was “Toxic”, the Activity (Zea mays [17]) was 4.8 cm and the Activity (Zea mays [18]) was 6.4 cm. For the same compound, the Activity (Zea mays [28]) was “Toxic”, the Activity (Zea mays [19]) was 33.8 mg and the Activity (Zea mays [29]) was “Toxic”. For the same compound, the Activity (Zea mays [20]) was 3.9 cm and the Activity (Zea mays [21]) was “Toxic”.

For CCc1cnc(C2=N[C@@](C)(C(C)C)C(=O)N2)c(C(=O)O)c1 [S-(+)-IMAZETHAPYR], the Activity (Zea mays [30]) was “Non-toxic”, the Activity (Zea mays [1]) was 7.2 cm and the Activity (Zea mays [2]) was 75.6 mg. For the same compound, the Activity (Zea mays [3]) was 100 mg, the Activity (Zea mays [22]) was “Non-toxic” and the Activity (Zea mays [4]) was “Toxic”. For the same compound, the Activity (Zea mays [24]) was “Non-toxic”, the Activity (Zea mays [5]) was 30.3 mg and the Activity (Zea mays [6]) was 6.3 cm. The Activity (Zea mays [7]) was “Toxic”, the Activity (Zea mays [8]) was 101.3 mg and the Activity (Zea mays [9]) was 9.4 cm. The Activity (Zea mays [10]) was 85.4 mg, the Activity (Zea mays [11]) was 6.5 cm and the Activity (Zea mays [12]) was 35.1 mg. For the same compound, the Activity (Zea mays [13]) was “Non-toxic”, the Activity (Zea mays [14]) was 5.1 cm and the Activity (Zea mays [15]) was “Toxic”. For the same compound, the Activity (Zea mays [16]) was 29.6 mg, the Activity (Zea mays [27]) was “Non-toxic” and the Activity (Zea mays [17]) was 6.1 cm. The Activity (Zea mays [18]) was 8.9 cm, the Activity (Zea mays [19]) was 36.6 mg and the Activity (Zea mays [20]) was 5.7 cm. For the same compound, the Activity (Zea mays [21]) was “Non-toxic”.

Source: ChEMBL document CHEMBL3046020, “Enantioselectivity in the phytotoxicity of herbicide imazethapyr” (2009)
